Experimental data from ChEMBL document CHEMBL5058577, “EUbOPEN Chemogenomics Library 2 (Multiplex)” (2022).

System: HEK-293T
Test: Multiplex assay against HEK293T
Assay type: toxicity, cell-based
Details: human
In short: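 Values for tubulin, mitochondrial-mass and membrane-permeability phenotypes are per cents of cells with healthy nuclei. These cells were identified by CellPathfinder machine-learning gating of live cells that had been stained at seeding with Hoechst33342, BioTracker Green Microtubule Cytoskeleton Dye, MitoTracker Red and Annexin V Alexa Fluor 680 and imaged on a CQ1 microscope at 37°C and 5% CO2 after compound addition. The gating first set Hoechst high-intensity objects apart from normal cells, then split normal cells into healthy, pyknosed or fragmented nuclei, and pyknosed cells into mitotic or apoptotic.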

[1] = 12 h, 1 µM, compound concentration 1 uM, replicate 1
[2] = 12 h, 1 µM, compound concentration 1 uM, replicate 2
[3] = 12 h, 10 µM, compound concentration 10 uM, replicate 1
[4] = 12 h, 10 µM, compound concentration 10 uM, replicate 2
[5] = 24 h, 1 µM, compound concentration 1 uM, replicate 1
[6] = 24 h, 1 µM, compound concentration 1 uM, replicate 2
[7] = 24 h, 10 µM, compound concentration 10 uM, replicate 1
[8] = 24 h, 10 µM, compound concentration 10 uM, replicate 2
[9] = 48 h, 1 µM, compound concentration 1 uM, replicate 1
[10] = 48 h, 1 µM, compound concentration 1 uM, replicate 2
[11] = 48 h, 10 µM, compound concentration 10 uM, replicate 1
[12] = 48 h, 10 µM, compound concentration 10 uM, replicate 2

**Q.** What does the source list for `CCCn1c(=O)c2[nH]c(C3CCCC3)nc2n(CCC)c1=O` [1,3-DIPROPYL-8-CYCLOPENTYLXANTHINE [DPCPX]]?
**A.** Population Apoptotic (%) [1]: 35%; Population Fragmented Nuclei (%) [1]: 7%; Population Healthy Nuclei (%) [1]: 79%; Population Hoechst High Intensity Objects (%) [1]: 6%; Population Membrane Permeable-Phenotype (%) [1]: 0%; Population Mitochondria Different-Phenotype (%) [1]: 44%; Population Mitotic Cells (%) [1]: 64%; Population Normal (%) [1]: 93%; Population Pyknosed Nuclei (%) [1]: 12%; Population Tubulin-Different-Phenotype (%) [1]: 32%; Total Cell Count [1]: 443; Population Apoptotic (%) [2]: 54%; Population Fragmented Nuclei (%) [2]: 3%; Population Healthy Nuclei (%) [2]: 81%; Population Hoechst High Intensity Objects (%) [2]: 3%; Population Mitochondria Different-Phenotype (%) [2]: 52%; Population Mitotic Cells (%) [2]: 45%; Population Normal (%) [2]: 96%; Population Pyknosed Nuclei (%) [2]: 14%; Population Tubulin-Different-Phenotype (%) [2]: 15%; Total Cell Count [2]: 361; Population Apoptotic (%) [3]: 60%; Population Fragmented Nuclei (%) [3]: 12%; Population Healthy Nuclei (%) [3]: 68%; Population Hoechst High Intensity Objects (%) [3]: 5%; Population Membrane Permeable-Phenotype (%) [3]: 0%; Population Mitochondria Different-Phenotype (%) [3]: 58%; Population Mitotic Cells (%) [3]: 39%; Population Normal (%) [3]: 94%; Population Pyknosed Nuclei (%) [3]: 19%; Population Tubulin-Different-Phenotype (%) [3]: 51%; Total Cell Count [3]: 295; Population Apoptotic (%) [4]: 54%; Population Fragmented Nuclei (%) [4]: 7%; Population Healthy Nuclei (%) [4]: 75%; Population Hoechst High Intensity Objects (%) [4]: 18%; Population Mitochondria Different-Phenotype (%) [4]: 68%; Population Mitotic Cells (%) [4]: 45%; Population Normal (%) [4]: 81%; Population Pyknosed Nuclei (%) [4]: 16%; Population Tubulin-Different-Phenotype (%) [4]: 45%; Total Cell Count [4]: 337; Population Apoptotic (%) [5]: 26%; Population Fragmented Nuclei (%) [5]: 8%; Population Healthy Nuclei (%) [5]: 78%; Population Hoechst High Intensity Objects (%) [5]: 4%; Population Membrane Permeable-Phenotype (%) [5]: 1%; Population Mitochondria Different-Phenotype (%) [5]: 25%; Population Mitotic Cells (%) [5]: 73%; Population Normal (%) [5]: 95%; Population Pyknosed Nuclei (%) [5]: 13%; Population Tubulin-Different-Phenotype (%) [5]: 20%; Total Cell Count [5]: 610; Population Apoptotic (%) [6]: 28%; Population Fragmented Nuclei (%) [6]: 7%; Population Healthy Nuclei (%) [6]: 82%; Population Hoechst High Intensity Objects (%) [6]: 3%; Population Membrane Permeable-Phenotype (%) [6]: 0%; Population Mitochondria Different-Phenotype (%) [6]: 45%; Population Mitotic Cells (%) [6]: 71%; Population Normal (%) [6]: 96%; Population Pyknosed Nuclei (%) [6]: 10%; Population Tubulin-Different-Phenotype (%) [6]: 19%; Total Cell Count [6]: 403; Population Apoptotic (%) [7]: 50%; Population Fragmented Nuclei (%) [7]: 8%; Population Healthy Nuclei (%) [7]: 76%; Population Hoechst High Intensity Objects (%) [7]: 4%; Population Membrane Permeable-Phenotype (%) [7]: 0%; Population Mitochondria Different-Phenotype (%) [7]: 43%; Population Mitotic Cells (%) [7]: 50%; Population Normal (%) [7]: 95%; Population Pyknosed Nuclei (%) [7]: 14%; Population Tubulin-Different-Phenotype (%) [7]: 40%; Total Cell Count [7]: 379; Population Apoptotic (%) [8]: 41%; Population Fragmented Nuclei (%) [8]: 7%; Population Healthy Nuclei (%) [8]: 79%; Population Hoechst High Intensity Objects (%) [8]: 15%; Population Mitochondria Different-Phenotype (%) [8]: 55%; Population Mitotic Cells (%) [8]: 58%; Population Normal (%) [8]: 84%; Population Pyknosed Nuclei (%) [8]: 13%; Population Tubulin-Different-Phenotype (%) [8]: 31%; Total Cell Count [8]: 411; Population Apoptotic (%) [9]: 33%; Population Fragmented Nuclei (%) [9]: 11%; Population Healthy Nuclei (%) [9]: 81%; Population Hoechst High Intensity Objects (%) [9]: 1%; Population Membrane Permeable-Phenotype (%) [9]: 1%; Population Mitochondria Different-Phenotype (%) [9]: 17%; Population Mitotic Cells (%) [9]: 66%; Population Normal (%) [9]: 98%; Population Pyknosed Nuclei (%) [9]: 7%; Population Tubulin-Different-Phenotype (%) [9]: 17%; Total Cell Count [9]: 957; Population Apoptotic (%) [10]: 39%; Population Fragmented Nuclei (%) [10]: 14%; Population Healthy Nuclei (%) [10]: 80%; Population Hoechst High Intensity Objects (%) [10]: 3%; Population Membrane Permeable-Phenotype (%) [10]: 0%; Population Mitochondria Different-Phenotype (%) [10]: 22%; Population Mitotic Cells (%) [10]: 60%; Population Normal (%) [10]: 96%; Population Pyknosed Nuclei (%) [10]: 5%; Population Tubulin-Different-Phenotype (%) [10]: 13%; Total Cell Count [10]: 593; Population Apoptotic (%) [11]: 29%; Population Fragmented Nuclei (%) [11]: 14%; Population Healthy Nuclei (%) [11]: 76%; Population Hoechst High Intensity Objects (%) [11]: 3%; Population Membrane Permeable-Phenotype (%) [11]: 1%; Population Mitochondria Different-Phenotype (%) [11]: 37%; Population Mitotic Cells (%) [11]: 70%; Population Normal (%) [11]: 96%; Population Pyknosed Nuclei (%) [11]: 8%; Population Tubulin-Different-Phenotype (%) [11]: 30%; Total Cell Count [11]: 511; Population Apoptotic (%) [12]: 45%; Population Healthy Nuclei (%) [12]: 75%; Population Hoechst High Intensity Objects (%) [12]: 7%; Population Membrane Permeable-Phenotype (%) [12]: 0%; Population Mitochondria Different-Phenotype (%) [12]: 36%; Population Mitotic Cells (%) [12]: 54%; Population Normal (%) [12]: 92%; Population Pyknosed Nuclei (%) [12]: 10%; Population Tubulin-Different-Phenotype (%) [12]: 23%; Total Cell Count [12]: 516
